“Also recorded” adds a separate entry of the source. Where two headings read alike, the source gives them in different places.

Data on seven compounds can be found in publication PMC3457786 (Journal of chromatography. B, Analytical technologies in …, 2012).

For data set [1] the following is noted: ref [30]; cited from earlier work.
The subject of data set [2] is HIV-1. As to conditions: ref [14], cited from earlier work.
In data set [3] the test system is Caco-2 cells. As to conditions: Caco-2 cells in vitro; ref [34]; cited from earlier work.
Data set [4] has as its system lung cancer xenografts. The settings on record: mice, oral route; ref (35); cited from earlier work.
Data set [5] is described as follows: Stability and isomer conversion of chelator solutions by HPLC. Format: physicochemical. As to conditions: resolved by HPLC. The essentials:
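Solutions diluted in HBSS from 100 mM DMSO stocks, sonicated and warmed to 37°C. Stored at 4°C for one week with freeze-thaw, or 4 h at room temperature or 40°C. 50 µM solutions with a 10 µM thiosemicarbazone internal standard injected fresh and after 24 h at 4°C. Reversed-phase F5 column, 40°C, 1 mL/min, 2 mM ammonium acetate/10 mM EDTA–acetonitrile 50:50, pH 5.8, UV 318 nm.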

Data set [6] concerns Caco-2 cells. Kind of data set: Cytotoxicity assay. As to conditions: concentrations up to 500 µM, 24 h. Format: cell-based.
The test system of data set [7] is labile iron pool (LIP) in THP-1 cells. As to the kind of experiment: Calcein-based iron chelation assay. The settings on record: iron-loaded THP-1 cells, 10 µM chelator, SIH as positive control. The format is cell-based, human. The essentials: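 THP-1 cells were loaded with ferric sulfate at 25 µM for 1 h (figure legend: iron(II) sulfate at 10 µM for 3 h, 37°C). They then took calcein-AM at 0.2 µM for 10 min at 37°C, were washed and resuspended in PBS. Chelator (10 µM) or SIH (30 µM) was added. Fluorescence (ex 465/em 510 nm) was read immediately in repeated 2-min cycles at 37°C, expressed as (F−Fi)/Fi, with Fi = fluorescence at time 0.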

The test system of data set [8] is Caco-2 monolayers. Kind of data set: Drug transport. The format is in vitro ADME, human. As to conditions: for Papp (× 10^−5) (cm/s) AP-to-BL / Papp (× 10^−5) (cm/s) BL-to-AP: 37°C, 30-120 min, mean ± SD (n=3).
Data set [9] relates to Caco-2 monolayers. As to the kind of experiment: Lucifer yellow. Format: in vitro ADME, human. The settings on record: either direction, at the ends of the experiments.
The nature of data set [10]: Cytotoxicity assay. As to conditions: human. Format: cell-based.
Setting [11] is: 100 µM chelator, Caco-2 monolayers.
Setting [12] is: 300 µM chelator, Caco-2 monolayers.

`CC(=O)N(O)CCCCCNC(=O)CCC(=O)N(O)CCCCCNC(=O)CCC(=O)N(O)CCCCCN` [DFO, desferrioxamine]: the “Absorption through the gastrointestinal tract” value in data set [1] is recorded as “very poor absorption”.

As for `O=C(O)c1ccc(-n2nc(-c3ccccc3O)nc2-c2ccccc2O)cc1` [ICL670, 4-[3,5-bis-(hydroxyphenyl)-1,2,4-triazol-1-yl]-benzoic acid, reference compound], the “IC50, inhibition of HIV-1 replication” value is on record as “high micromolar concentrations” in data set [2] ([15]) and “high micromolar range” in data set [2]. Also, the Papp value in data set [3] is 1.66 ± 0.13 × 10^−5 cm/s.

As to `CN(C)C(=S)NN=C(c1ccccc1)c1ccccn1` [Bp44mT, 2-benzoylpyridine-4,4-dimethyl-3-thiosemicarbazone], in [4], the “Efficacy against lung cancer xenografts” value is reported as “marked efficacy”.

As for `C=CCNC(=S)NN=C(c1ccccc1)c1ccccn1` [Bp4aT, 2-benzoylpyridine 4-allyl-3-thiosemicarbazone], in data set [2] ([15]), the “IC50, inhibition of HIV-1 replication” value is “nanomolar concentrations”. Besides, in data set [5], the “E/Z isomer formation in aqueous solution” value was “formed inter-convertible Z and E isomers”. Moreover, the “Effect on Caco-2 cell growth / cytotoxicity” value in [6] is reported as “little effect; also recorded: no apparent cytotoxicity”. Moreover, the “Intracellular iron chelation (calcein de-quenching)” value in data set [7] was “slightly more effective intracellular iron chelators than SIH; also recorded: greater chelation efficacy than Bp4eT”. The “Rnet, ratio of Papp (BL-to-AP) to Papp (AP-to-BL)” value in data set [8] (100 µM chelator) is 0.77; in data set [8] (300 µM chelator) it was 0.92. Further, the “Papp (× 10^−5) (cm/s) AP-to-BL” value is 1.670 ± 0.016 × 10^−5 cm/s in data set [8] (setting [11]) and 2.756 ± 0.261 × 10^−5 cm/s in data set [8] (setting [12]). Also, the “Papp (× 10^−5) (cm/s) BL-to-AP” value in data set [8] (setting [11]) was 1.292 ± 0.282 × 10^−5 cm/s; in [8] (setting [12]), 2.534 ± 0.454 × 10^−5 cm/s. In data set [8] (relative to Bp4eT, Caco-2 monolayers), the “Transport of Bp4aT faster than that of Bp4eT” value was “approximately 1.5 fold”.

lucifer yellow [LY]: in data set [9], the “LY recovered from the receiver chambers” value is “Less than 2%”.

What is called viability is the share of living cells, or the viability signal relative to a control. Compound `NC(=S)NN=C(c1ccccc1)c1ccccn1` [BpT, 2-benzoylpyridine thiosemicarbazone] gave a viability at 24 h, 500 µM in [10] of about 70%.

As to `CCNC(=S)NN=C(c1ccccc1)c1ccccn1` [Bp4eT, 2-benzoylpyridine 4-ethyl-3-thiosemicarbazone], the “IC50, inhibition of HIV-1 replication” value in [2] ([15]) is “nanomolar concentrations”. Besides, the “E/Z isomer formation in aqueous solution” value in data set [5] is “formed inter-convertible Z and E isomers”. The “Intracellular iron chelation (calcein de-quenching)” value in data set [7] is reported as “slightly more effective intracellular iron chelators than SIH”. Also, the results for the “Rnet, ratio of Papp (BL-to-AP) to Papp (AP-to-BL)” value in data set [8] (100 µM chelator) and in data set [8] (300 µM chelator) were 1.10 and 0.89, respectively. In addition, the “Papp (× 10^−5) (cm/s) AP-to-BL” value in [8] (setting [11]) was 0.809 ± 0.119 × 10^−5 cm/s; in data set [8] (setting [12]) it was 1.819 ± 0.302 × 10^−5 cm/s. Also, the “Papp (× 10^−5) (cm/s) BL-to-AP” value in data set [8] (setting [11]) is listed as 0.889 ± 0.196 × 10^−5 cm/s; in data set [8] (setting [12]), 1.627 ± 0.107 × 10^−5 cm/s.
